Source: ChEMBL document CHEMBL5724801, “EUbOPEN Chemogenomics Library - Multiplex” (2024)
Values joined by “and” are separate entries in the source; they are usually repeats but may differ in a detail not shown here. Equal values may be shown once.

Test system: Fibroblast
Experiment: Multiplex assay against human fibroblast
Format: toxicity, cell-based
Summary of the method: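 Live cells carried four stains from seeding: Hoechst33342, BioTracker Green Microtubule Cytoskeleton Dye, MitoTracker Red and Annexin V Alexa Fluor 680. They were imaged on a CQ1 microscope at 37°C and 5% CO2 after compound addition. Using CellPathfinder machine-learning gating, cells were split into Hoechst high-intensity objects or normal cells, normal cells into healthy, pyknosed or fragmented nuclei, and pyknosed cells into mitotic or apoptotic; tubulin, mitochondrial-mass and membrane-permeability phenotypes are per cents of healthy-nucleus cells.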

[1] = 12 h, 1 µM, compound concentration 1 uM
[2] = 12 h, 10 µM, compound concentration 10 uM
[3] = 24 h, 1 µM, compound concentration 1 uM
[4] = 24 h, 10 µM, compound concentration 10 uM
[5] = 48 h, 1 µM, compound concentration 1 uM
[6] = 48 h, 10 µM, compound concentration 10 uM

## CC/C(=C(\c1ccc(O)cc1)c1ccc(OCCN(C)C)cc1)c1ccccc1 [AFIMOXIFENE]
[1]
  Population Apoptotic (%): 6.78% and 3.57%
  Population Fragmented Nuclei (%): 14.83% and 6.12%
  Population Healthy Nuclei (%): 56.94% and 79.59%
  Population Hoechst High Intensity Objects (%): 0%
  Population Membrane Permeable-Phenotype (%): 2.52% and 2.56%
  Population Mitochondria Different-Phenotype (%): 7.56% and 8.97%
  Population Mitotic Cells (%): 93.22% and 96.43%
  Population Normal (%): 100%
  Population Pyknosed Nuclei (%): 28.23% and 14.29%
  Population Tubulin-Different-Phenotype (%): 14.29% and 22.44%
  Total Cell Count: 209 and 196
[2]
  Population Fragmented Nuclei (%): 14.55% and 7.74%
  Population Healthy Nuclei (%): 54.55% and 72.76%
  Population Hoechst High Intensity Objects (%): 0%
  Population Membrane Permeable-Phenotype (%): 3.33% and 2.55%
  Population Mitochondria Different-Phenotype (%): 25.56% and 23.83%
  Population Mitotic Cells (%): 94.12% and 80.95%
  Population Normal (%): 100%
  Population Pyknosed Nuclei (%): 30.91% and 19.5%
  Population Tubulin-Different-Phenotype (%): 54.44% and 66.38%
  Total Cell Count: 165 and 323
[3]
  Population Apoptotic (%): 8.77% and 18.75%
  Population Fragmented Nuclei (%): 10.78% and 8.21%
  Population Healthy Nuclei (%): 64.66% and 83.59%
  Population Hoechst High Intensity Objects (%): 0%
  Population Membrane Permeable-Phenotype (%): 4% and 2.45%
  Population Mitochondria Different-Phenotype (%): 6.67% and 9.82%
  Population Mitotic Cells (%): 91.23% and 81.25%
  Population Normal (%): 100%
  Population Pyknosed Nuclei (%): 24.57% and 8.21%
  Population Tubulin-Different-Phenotype (%): 18% and 23.31%
  Total Cell Count: 232 and 195
[4]
  Population Apoptotic (%): 17.65% and 48.31%
  Population Fragmented Nuclei (%): 12.57%
  Population Healthy Nuclei (%): 50.27% and 67.6%
  Population Hoechst High Intensity Objects (%): 0%
  Population Membrane Permeable-Phenotype (%): 3.26% and 2.76%
  Population Mitochondria Different-Phenotype (%): 29.35% and 27.19%
  Population Mitotic Cells (%): 82.35% and 51.69%
  Population Normal (%): 100%
  Population Pyknosed Nuclei (%): 37.16% and 27.73%
  Population Tubulin-Different-Phenotype (%): 70.65% and 79.72%
  Total Cell Count: 183 and 321
[5]
  Population Fragmented Nuclei (%): 9.52% and 11.27%
  Population Healthy Nuclei (%): 83.67% and 81.69%
  Population Hoechst High Intensity Objects (%): 0%
  Population Membrane Permeable-Phenotype (%): 1.22% and 2.3%
  Population Mitochondria Different-Phenotype (%): 9.35% and 5.17%
  Population Mitotic Cells (%): 95% and 73.33%
  Population Normal (%): 100%
  Population Pyknosed Nuclei (%): 6.8% and 7.04%
  Population Tubulin-Different-Phenotype (%): 8.94% and 25.86%
  Total Cell Count: 294 and 213
[6]
  Population Apoptotic (%): 28.57% and 43.14%
  Population Healthy Nuclei (%): 71.37% and 80.49%
  Population Hoechst High Intensity Objects (%): 0%
  Population Membrane Permeable-Phenotype (%): 4.71%
  Population Mitochondria Different-Phenotype (%): 13.37% and 7.41%
  Population Mitotic Cells (%): 71.43% and 56.86%
  Population Normal (%): 100%
  Population Pyknosed Nuclei (%): 8.71% and 13.82%
  Population Tubulin-Different-Phenotype (%): 49.42% and 76.77%
  Total Cell Count: 241 and 369

## O=c1cccc2n1C[C@@H]1CNC[C@H]2C1 [CYTISINICLINE]
[1]
  Population Apoptotic (%): 5.66% and 13.33%
  Population Fragmented Nuclei (%): 10.05% and 5.19%
  Population Healthy Nuclei (%): 61.9% and 75.32%
  Population Hoechst High Intensity Objects (%): 0%
  Population Membrane Permeable-Phenotype (%): 4.27% and 5.17%
  Population Mitochondria Different-Phenotype (%): 5.98% and 6.9%
  Population Mitotic Cells (%): 94.34% and 86.67%
  Population Normal (%): 100%
  Population Pyknosed Nuclei (%): 28.04% and 19.48%
  Population Tubulin-Different-Phenotype (%): 11.11% and 12.93%
  Total Cell Count: 189 and 154
[2]
  Population Apoptotic (%): 15.38% and 16.67%
  Population Fragmented Nuclei (%): 13.5% and 4.41%
  Population Healthy Nuclei (%): 62.58% and 80.88%
  Population Hoechst High Intensity Objects (%): 0%
  Population Membrane Permeable-Phenotype (%): 11.76% and 2.42%
  Population Mitochondria Different-Phenotype (%): 9.8% and 7.27%
  Population Mitotic Cells (%): 84.62% and 83.33%
  Population Normal (%): 100%
  Population Pyknosed Nuclei (%): 23.93% and 14.71%
  Population Tubulin-Different-Phenotype (%): 20.59% and 20.61%
  Total Cell Count: 163 and 204
[3]
  Population Apoptotic (%): 10.81% and 26.67%
  Population Fragmented Nuclei (%): 10.86% and 6.41%
  Population Healthy Nuclei (%): 72.4% and 83.97%
  Population Hoechst High Intensity Objects (%): 0%
  Population Membrane Permeable-Phenotype (%): 3.12% and 3.05%
  Population Mitochondria Different-Phenotype (%): 4.38% and 3.82%
  Population Mitotic Cells (%): 89.19% and 73.33%
  Population Normal (%): 100%
  Population Pyknosed Nuclei (%): 16.74% and 9.62%
  Population Tubulin-Different-Phenotype (%): 13.12% and 12.21%
  Total Cell Count: 221 and 156
[4]
  Population Apoptotic (%): 8% and 22.22%
  Population Fragmented Nuclei (%): 9.26% and 6.16%
  Population Healthy Nuclei (%): 75.31% and 85.31%
  Population Hoechst High Intensity Objects (%): 0%
  Population Membrane Permeable-Phenotype (%): 6.56% and 4.44%
  Population Mitochondria Different-Phenotype (%): 5.74% and 5%
  Population Mitotic Cells (%): 92% and 77.78%
  Population Normal (%): 100%
  Population Pyknosed Nuclei (%): 15.43% and 8.53%
  Population Tubulin-Different-Phenotype (%): 20.49% and 23.33%
  Total Cell Count: 162 and 211
[5]
  Population Apoptotic (%): 26.67% and 22.22%
  Population Fragmented Nuclei (%): 7.5% and 5.23%
  Population Healthy Nuclei (%): 86.25% and 83.01%
  Population Hoechst High Intensity Objects (%): 0%
  Population Membrane Permeable-Phenotype (%): 0.48% and 1.57%
  Population Mitotic Cells (%): 73.33% and 77.78%
  Population Normal (%): 100%
  Population Pyknosed Nuclei (%): 6.25% and 11.76%
  Population Tubulin-Different-Phenotype (%): 3.38% and 7.09%
  Total Cell Count: 240 and 153
[6]
  Population Apoptotic (%): 62.5% and 28.57%
  Population Fragmented Nuclei (%): 8.67% and 8.44%
  Population Healthy Nuclei (%): 87.24% and 85.65%
  Population Hoechst High Intensity Objects (%): 0%
  Population Membrane Permeable-Phenotype (%): 0% and 2.46%
  Population Mitotic Cells (%): 37.5% and 71.43%
  Population Normal (%): 100%
  Population Pyknosed Nuclei (%): 4.08% and 5.91%
  Population Tubulin-Different-Phenotype (%): 8.19% and 18.72%
  Total Cell Count: 196 and 237

## C[C@@H]1C[C@H]2[C@@H]3CCC4=CC(=O)C=C[C@]4(C)[C@@]3(F)[C@@H](O)C[C@]2(C)[C@@]1(O)C(=O)CO [DEXAMETHASONE]
[1]
  Population Apoptotic (%): 62% and 38%
  Population Fragmented Nuclei (%): 18% and 30%
  Population Healthy Nuclei (%): 66% and 48%
  Population Hoechst High Intensity Objects (%): 7% and 3%
  Population Membrane Permeable-Phenotype (%): 0% and 9%
  Population Mitochondria Different-Phenotype (%): 2% and 4%
  Population Mitotic Cells (%): 37% and 61%
  Population Normal (%): 92% and 96%
  Population Pyknosed Nuclei (%): 15% and 20%
  Population Tubulin-Different-Phenotype (%): 26% and 52%
[2]
  Population Apoptotic (%): 35% and 30%
  Population Fragmented Nuclei (%): 20% and 24%
  Population Healthy Nuclei (%): 65% and 52%
  Population Hoechst High Intensity Objects (%): 2% and 6%
  Population Membrane Permeable-Phenotype (%): 1% and 4%
  Population Mitochondria Different-Phenotype (%): 5% and 2%
  Population Mitotic Cells (%): 65% and 69%
  Population Normal (%): 98% and 93%
  Population Pyknosed Nuclei (%): 13% and 23%
  Population Tubulin-Different-Phenotype (%): 22% and 53%
[3]
  Population Apoptotic (%): 48% and 31%
  Population Fragmented Nuclei (%): 14% and 29%
  Population Healthy Nuclei (%): 68% and 50%
  Population Hoechst High Intensity Objects (%): 5% and 6%
  Population Membrane Permeable-Phenotype (%): 1% and 4%
  Population Mitochondria Different-Phenotype (%): 3% and 1%
  Population Mitotic Cells (%): 52% and 68%
  Population Normal (%): 94% and 93%
  Population Pyknosed Nuclei (%): 17% and 19%
  Population Tubulin-Different-Phenotype (%): 26% and 53%
[4]
  Population Apoptotic (%): 42% and 30%
  Population Fragmented Nuclei (%): 15% and 30%
  Population Healthy Nuclei (%): 65% and 44%
  Population Hoechst High Intensity Objects (%): 3% and 6%
  Population Membrane Permeable-Phenotype (%): 1% and 10%
  Population Mitochondria Different-Phenotype (%): 6% and 2%
  Population Mitotic Cells (%): 57% and 69%
  Population Normal (%): 96% and 93%
  Population Pyknosed Nuclei (%): 18% and 24%
  Population Tubulin-Different-Phenotype (%): 22% and 45%
[5]
  Population Apoptotic (%): 46% and 37%
  Population Fragmented Nuclei (%): 22% and 38%
  Population Healthy Nuclei (%): 52% and 46%
  Population Hoechst High Intensity Objects (%): 6% and 4%
  Population Membrane Permeable-Phenotype (%): 2% and 4%
  Population Mitochondria Different-Phenotype (%): 4%
  Population Mitotic Cells (%): 53% and 62%
  Population Normal (%): 93% and 95%
  Population Pyknosed Nuclei (%): 24% and 14%
  Population Tubulin-Different-Phenotype (%): 34% and 53%
[6]
  Population Apoptotic (%): 50% and 37%
  Population Fragmented Nuclei (%): 22% and 36%
  Population Healthy Nuclei (%): 55% and 43%
  Population Hoechst High Intensity Objects (%): 4% and 7%
  Population Membrane Permeable-Phenotype (%): 0% and 10%
  Population Mitochondria Different-Phenotype (%): 7% and 0%
  Population Mitotic Cells (%): 50% and 62%
  Population Normal (%): 95% and 92%
  Population Pyknosed Nuclei (%): 22% and 20%
  Population Tubulin-Different-Phenotype (%): 19% and 39%
